Source: ChEMBL document CHEMBL1129752, “Novel 3-Pyridyl ethers with subnanomolar affinity for central neuronal nicotinic acetylcholine receptors” (J Med Chem, 1996)

Experiments:
K177 cell line [1] = assay: Maximum efficacy relative to 100(uM) (S)-nicotine for cell preparations containing alpha4-beta2 K177 cells; type: functional, Homo sapiens
[2] = target: Neuronal acetylcholine receptor; assay: Binding affinity against Nicotinic Acetylcholine Receptor was determined by measuring the displacement of [3H]cytisine from a preparation of whole rat brain.
Method in brief: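 Displacement of the radioligand [3H]-(-)-cytisine from a whole rat brain preparation, which mainly labels the α4β2 receptor subtype. The procedure follows a previously published method.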

IMR-32 [3] = assay: Ability to stimulate Rb+ efflux from human IMR-32 cell preparations containing human alpha3-betaX receptors; type: functional, cell-based
K177 cell line [4] = assay: Ability to stimulate Rb+ efflux from human K177 cell preparations containing human alpha4-beta2 receptors; type: functional, cell-based
IMR-32 [5] = assay: Maximum efficacy relative to 100(uM) (S)-nicotine for cell preparations containing alpha3-betaX IMR32 cells; type: functional, Homo sapiens
IMR-32 (Homo sapiens) = assay: Ability to stimulate Rb+ efflux from human IMR-32 cell preparations containing human alpha3-betaX receptors

Row | SMILES | Max (K177 cell line [1]) | Ki [2] | EC50 (IMR-32 [3]) | EC50 (K177 cell line [4]; Homo sapiens, K177) | Max (IMR-32 [5]) | IC50 (IMR-32 [3]) | IC50 (K177 cell line [4]) | EC50 (K177 cell line [4]; k177) | Max (IMR-32 (Homo sapiens))
1 | CN1CC[C@@H]1COc1cccnc1 | 103% | 3.5 nM | 38000 nM | 35000 nM | 39% |  |  |  | 
2 | c1cncc(OC[C@H]2CCN2)c1 | 159% |  | 1100 nM | 400 nM | 116% |  |  |  | 
3 | CN1CC[C@H]1COc1cccnc1 | 116% | 0.45 nM | 30000 nM | 3700 nM | 74% |  |  |  | 
4 | CN1CCC[C@@H]1COc1cccnc1 | <10% | 19.7 nM |  |  | <20% | 54000 nM | 110000 nM |  | 
5 | c1cncc(OC[C@H]2CCCN2)c1 | 120% | 0.14 nM | 5800 nM | 4300 nM | 100% |  |  |  | 
6 | c1cncc(OC[C@@H]2CCN2)c1 | 163% |  | 700 nM | 680 nM | 113% |  |  |  | 
7 | CN1CCC[C@H]1COc1cccnc1 (stereo in doubt; 2a) |  | 0.15 nM |  |  | 100% |  |  | 750 nM | 
8 | Clc1ccc(C2CC3CCC2N3)cn1 (stereo not drawn) [EPIBATIDINE] |  |  | 7 nM | 17 nM | 156% |  |  |  | 156%
9 | CN1CCC[C@H]1c1cccnc1 [NICOTINE] |  |  |  | 5000 nM | 100% |  |  |  | 100%
